We go through 13 molecules from PubChem BioAssay.

Assay [1] can be described thus: inhibitors of TNFa-induced NFkB p65 translocation, primary screen, imaging, HUVEC, MLSMR starter and 10KST1 sets (AID 438;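 active = inhibition above 20% together with a positive visual image hit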;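 also: compound added about 3h40 before a 20 min TNFalpha stimulation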;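 as to inhibition: signal is the nuclear over cytoplasmic p65 intensity ratio per well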). Conditions: HUVEC TNFa-induced p65 nuclear translocation; cell count: measured here: nuclei count (cytotoxicity indicator), at 2.08 µM; inhibition: at 2 µM, stronger effect = higher value, 0% TNFa-plus-vehicle, 100% no-TNFa wells.
The nature of assay [2]: reduction of polyQ htt aggregates in cells – imaging, exon1htt(103Q)mCFP cells, high-content imaging, primary screen (AID 483;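 active = visual image review flags a hit and inhibition of aggregation exceeds 20%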;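 also: compound exposure lasted 3 days before fixation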;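 as to nuclei count: percent of the per-plate median nuclei count of sample wells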). The following applies: exon1htt(103Q)mCFP cell line, aggregate imaging, at 2 µM; inhibition of aggregation: stronger effect = higher value; nuclei count: measured here: cell count, toxicity.
Assay [3] in a line: endothelial E-selectin expression blockers – imaging, HUVEC, immunofluorescence, MLSMR starter and 10KST1 sets, primary screen (AID 487;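 active = visually confirmed hit in the image check and inhibition above 20%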;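 as to inhibition: signal is fraction of cell area covered by stained E-selectin grains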;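 as to nuclei count: 100% = median nuclei count of all wells on the same plate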). Conditions: HUVEC TNFalpha-induced E-selectin immunofluorescence imaging, at 2 µM; inhibition: stronger effect = higher value; nuclei count: measured here: cell number, toxicity.
Assay [4] concerns the target Voltage-gated potassium channel subunit beta-2 (Rattus norvegicus) (UniProt P62483). The assay can be described thus: inhibitors of rat Kvbeta2 reductase activity – biochemical, NADPH fluorescence, primary screen (AID 622;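 active = fluorescence slope higher than the sample average by over 3 SD, cut at about -0.22 in these data, passing the limit was not always enough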;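 also: slope of raw intensity against log time taken from 70 to 1610 s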). The following applies: recombinant KvBeta, 4-cyanobenzaldehyde reduction, at 10 µM, stronger effect = higher value.
For assay [5] the target is unchanged. The assay can be described thus: enhancers of rat Kvbeta2 NADPH turnover – biochemical, NADPH fluorescence, primary screen (AID 623;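 active = NADPH fluorescence slope more negative than the mean of all samples by about 3 SD, 99.7% confidence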;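 also: fluorescence intensity change per second fitted from 20 to 320 s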). Conditions: Recombinant KvBeta, NADPH fluorescence decrease slope, 10 min; at 10 µM; stronger effect = lower value.
Assay [6] has as its target Muscarinic acetylcholine receptor M4 (Homo sapiens) (UniProt P08173). Nature of the assay: M4-linked GIRK flux change, two-sided – cell-based, HEK293 M4/GIRK, thallium flux, BTC-AM, M4 allosteric agonist project, primary screen (AID 625;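 active = fluorescence slope after compound addition differing from the mean of all tested samples at 99.7% confidence, mostly higher but some lower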;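 also: thallium influx through GIRK channels coupled to M4 in HEK293 cells with BTC-AM dye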). The following applies: at 10 µM, actives lie on both sides. A digest of the protocol:
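Material: HEK293 cells with M4 receptor and GIRK channels; Times: cells overnight at 37 °C, BTC-AM loading 1 h, reads 2 min total; Technique: kinetic BTC-AM fluorescence sampled at 1 Hz, 10 s pre-addition baseline; Read-out basis: slope over 15–24 s of trace normalized to starting intensity; Controls: carbachol positive, DMSO negative.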

Assay [7] is described as follows: blockers of RIG-like receptor reporter activation – cell-based, Sendai virus stimulus, luciferase, 10K MLSCN set, TLR/RLR signaling modifier project, primary screen (AID 602276;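 active = inhibition at or above 50% at 10 µM; inactive = inhibition below 50%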;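 also: firefly luciferase from ISG56 promoter only with Renilla not read in this screen; 0% = Sendai virus plus DMSO and 100% = medium plus DMSO without virus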). The following applies: HEK293 RL24 IRF3 luciferase reporter, at 10 µM, stronger effect = higher value. A general note: Reporter assays use an easily measured gene product as a stand-in for the process of interest.

Assay [8] is described as follows: TLR3 IRF3 reporter activation blockers – cell-based, poly I:C stimulus, luciferase, 10K MLSCN set, primary screen (AID 602277). Conditions: HEK293-TLR3 RL24 IRF3 luciferase reporter, at 10 µM, stronger effect = higher value.

The source made the active and inactive calls.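 The calls were made as follows, unless noted: active = inhibition of the reporter signal at or above 50%; inactive = inhibition below 50%.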

Muscarinic acetylcholine receptor M4 (Homo sapiens), sequence (P08173 whole entry, looked up): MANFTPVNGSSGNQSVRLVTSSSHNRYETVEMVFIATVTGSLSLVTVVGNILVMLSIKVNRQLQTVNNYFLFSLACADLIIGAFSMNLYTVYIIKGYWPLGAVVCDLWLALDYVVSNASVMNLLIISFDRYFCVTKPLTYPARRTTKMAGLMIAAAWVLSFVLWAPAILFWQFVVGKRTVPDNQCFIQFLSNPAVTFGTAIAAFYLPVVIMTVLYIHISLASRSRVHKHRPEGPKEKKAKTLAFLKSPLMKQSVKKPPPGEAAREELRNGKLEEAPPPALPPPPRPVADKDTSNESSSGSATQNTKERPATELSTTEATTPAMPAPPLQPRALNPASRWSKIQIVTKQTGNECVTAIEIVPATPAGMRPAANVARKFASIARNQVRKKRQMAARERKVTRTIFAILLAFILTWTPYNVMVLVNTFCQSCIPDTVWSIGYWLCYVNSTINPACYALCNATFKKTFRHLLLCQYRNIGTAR
Voltage-gated potassium channel subunit beta-2 (Rattus norvegicus), sequence (P62483 whole entry, looked up): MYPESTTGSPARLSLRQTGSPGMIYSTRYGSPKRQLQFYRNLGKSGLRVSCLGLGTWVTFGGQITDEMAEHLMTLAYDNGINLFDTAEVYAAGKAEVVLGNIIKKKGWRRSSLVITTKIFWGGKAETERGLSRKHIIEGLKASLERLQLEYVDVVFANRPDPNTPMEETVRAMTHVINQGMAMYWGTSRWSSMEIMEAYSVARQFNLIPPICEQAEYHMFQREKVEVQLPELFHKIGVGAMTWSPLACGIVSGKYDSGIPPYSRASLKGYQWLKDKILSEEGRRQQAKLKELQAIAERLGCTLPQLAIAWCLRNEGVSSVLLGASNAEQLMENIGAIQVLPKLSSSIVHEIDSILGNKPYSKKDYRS

Take `Cc1ccc(OCC(=O)N2CCN(C(=O)CCC3CCCC3)CC2)cc1`: in assay [1], the cell count was found to be 319. The inhibition – broadly, the drop in the measured response relative to a control, in per cent – in assay [1] was 0.5% (inactive); in assay [3], -1.5% (inactive); in assay [7] it was 12% (inactive); in assay [8], 11.5% (inactive). The inhibition of aggregation in assay [2] was -30.7% (inactive). For the same molecule, the nuclei count in assay [2] is 84.9%; in assay [3] it was 108%. For the same molecule, the fluorescence slope in assay [4] was -0.242 (inactive); in assay [6], 0.00663 (inactive). Besides, in assay [5], the NADPH fluorescence slope is -1.9e-05 (inactive).

`COc1cccc(-n2nnc3c(=O)n(Cc4cccc(F)c4)cnc32)c1`: the cell count in assay [1] amounted to 421. Further, the inhibition is -1.7% (inactive) in assay [1], -3.7% (inactive) in assay [3], -8.19% (inactive) in assay [7] and -14% (inactive) in assay [8]. In addition, the inhibition of aggregation in assay [2] is -11.5% (inactive). Besides, the nuclei count in assay [2] worked out at 127%; in assay [3] it was 117%. Besides, the fluorescence slope in assay [4] is -0.304 (inactive); in assay [6] it was 0.00737 (inactive). Besides, the NADPH fluorescence slope in assay [5] is -7e-06 (inactive).

Consider `COc1ccccc1NC(=O)C1=C(C)Nc2ncnn2C1c1ccc(C)o1` (stereo not drawn), for which the cell count in assay [1] is 355. For the same molecule, the inhibition is 14.6% (inactive) in assay [1], 56.5% (inactive) in assay [3], 19.9% (inactive) in assay [7] and 20.2% (inactive) in assay [8]. The inhibition of aggregation in assay [2] is 24.5% (inactive). In addition, the nuclei count in assay [2] came out at 90.6%; in assay [3], 85.1%. Moreover, the fluorescence slope in assay [4] is -0.554 (inactive); in assay [6], 0.00338 (inactive). Besides, the NADPH fluorescence slope in assay [5] is -0.000118 (inactive).

For the molecule `CCOC(=O)CN(C)Cc1c[nH]c2ccccc12`, in assay [1], the cell count is 442. In addition, the inhibition in assay [1] is -2.2% (inactive); in assay [3], 17.6% (inactive); in assay [7], 27.3% (inactive); in assay [8], 36.9% (inactive). Further, the inhibition of aggregation in assay [2] is -15.3% (inactive). For the same molecule, the nuclei count came to 93.9% in assay [2] and 78.5% in assay [3]. In addition, the values for the fluorescence slope in assay [4] and in assay [6] were -0.426 (inactive) and 0.00441 (inactive), respectively. Further, the NADPH fluorescence slope in assay [5] is -4.3e-05 (inactive).

Turning to `O=C1COc2ccc(C(=O)NCc3ccco3)cc2N1`, in assay [1], the cell count was 668. In addition, the inhibition is -0.8% (inactive) in assay [1], 85.2% (active) in assay [3], -3.82% (inactive) in assay [7] and 9.4% (inactive) in assay [8]. For the same molecule, the inhibition of aggregation in assay [2] is -4.2% (inactive). Further, the nuclei count in assay [2] came to 79.6%; in assay [3] it was 82.3%. For the same molecule, the results for the fluorescence slope in assay [4] and in assay [6] were -0.575 (inactive) and 0.00601 (inactive), respectively. Also, the NADPH fluorescence slope in assay [5] is -3.7e-05 (inactive).

Turning to `COCCn1c(=O)[nH]c2cc(C(=O)NCCCN3CCN(c4ccc(F)cc4)CC3)ccc2c1=O`, in assay [1], the cell count was 333. Further, the inhibition in assay [1] is 21.3% (inactive); in assay [3], -22.8% (inactive); in assay [7], 16.2% (inactive); in assay [8] it was 9.46% (inactive). The inhibition of aggregation in assay [2] is -5.1% (inactive). For the same molecule, the nuclei count is 107% in assay [2] and 111% in assay [3]. Further, the values for the fluorescence slope in assay [4] and in assay [6] were -0.472 (inactive) and 0.00483 (inactive), respectively. The NADPH fluorescence slope in assay [5] is -3.1e-05 (inactive).

For the molecule `CCN1CCN(Cc2ccccc2NC(=O)Nc2ccc(C)cc2)CC1`, the cell count in assay [1] was 258. The inhibition in assay [1] was -3.1% (inactive); in assay [3], -23.4% (inactive); in assay [7] it was -27.3% (inactive); in assay [8], -69.1% (inactive). In addition, the inhibition of aggregation in assay [2] is 21.9% (inactive). For the same molecule, the nuclei count in assay [2] was 41.1%; in assay [3], 94%. For the same molecule, the fluorescence slope in assay [4] is -0.487 (inactive); in assay [6] it was 0.00496 (inactive). For the same molecule, the NADPH fluorescence slope in assay [5] was -6.3e-07 (inactive).

With `Nc1nc(CN2CCOCC2)cs1`, in assay [1], the cell count came to 650. Further, the inhibition in assay [1] was -4.8% (inactive); in assay [3], 14.6% (inactive); in assay [7], 15.2% (inactive); in assay [8] it was 14.7% (inactive). In addition, the inhibition of aggregation in assay [2] was 7.7% (inactive). The nuclei count in assay [2] was found to be 104%; in assay [3], 113%. Also, the fluorescence slope in assay [4] is -0.577 (inactive); in assay [6], 0.00598 (inactive). Also, the NADPH fluorescence slope in assay [5] was -2.3e-05 (inactive).

`COc1ccccc1N1CCN(C(=O)c2ccc3nc(-c4ccco4)c(-c4ccco4)nc3c2)CC1`: the cell count in assay [1] came to 570. The inhibition in assay [1] was -15.9% (inactive); in assay [3], -44.3% (inactive); in assay [7] it was 16.2% (inactive); in assay [8], 8.44% (inactive). For the same molecule, the inhibition of aggregation in assay [2] was 5.2% (inactive). In addition, the nuclei count was 136% in assay [2] and 115% in assay [3]. Also, the fluorescence slope is -0.324 (inactive) in assay [4] and 0.005 (inactive) in assay [6]. Further, the NADPH fluorescence slope in assay [5] was 3.6e-06 (inactive).

`Cn1cccc1-c1nc2ccc(NC(=O)c3ccco3)cc2[nH]1`: in assay [1], the cell count turned out to be 293. The inhibition in assay [1] was -0.9% (inactive); in assay [3] it was -8.2% (inactive); in assay [7], -37.6% (inactive); in assay [8], -102% (inactive). In addition, the inhibition of aggregation in assay [2] was -0.8% (inactive). Besides, the nuclei count in assay [2] is 86.3%; in assay [3], 110%. The results for the fluorescence slope in assay [4] and in assay [6] were -0.429 (inactive) and 0.00457 (inactive), respectively. Moreover, the NADPH fluorescence slope in assay [5] was 1e-06 (inactive).

For `Cc1cccc(N(C)C(=O)c2cc3cc4ccc(C)cc4nc3o2)c1`, the cell count in assay [1] is 214. The inhibition in assay [1] was -0.3% (inactive); in assay [3] it was -24.7% (inactive); in assay [7] it was 37.8% (inactive); in assay [8], -34.7% (inactive). Also, the inhibition of aggregation in assay [2] was 11.5% (inactive). Besides, the nuclei count in assay [2] worked out at 92.4%; in assay [3], 109%. Besides, the fluorescence slope was -0.396 (inactive) in assay [4] and 0.00523 (inactive) in assay [6]. The NADPH fluorescence slope in assay [5] was -2.9e-05 (inactive).

As to `Cc1ccc(C2CC(c3cccc(Br)c3)Nc3nnnn32)cc1` (stereo not drawn), the cell count in assay [1] stood at 460. The inhibition in assay [1] is -10% (inactive); in assay [3] it was -1.3% (inactive); in assay [7], 25.2% (inactive); in assay [8], 26% (inactive). Moreover, the inhibition of aggregation in assay [2] is -4.9% (inactive). Also, the nuclei count in assay [2] is 90.9%; in assay [3], 79.9%. In addition, the values for the fluorescence slope in assay [4] and in assay [6] were -0.579 (inactive) and 0.00604 (inactive), respectively. The NADPH fluorescence slope in assay [5] was 1.4e-05 (inactive).

For the molecule `CCNCCNC(=O)c1c(O)c2ccccc2n(CC)c1=O`, the cell count in assay [1] is 289. The inhibition in assay [1] was -1.4% (inactive); in assay [3], 29.6% (inactive); in assay [7], 10% (inactive); in assay [8], 13.5% (inactive). In addition, the inhibition of aggregation in assay [2] is -5.8% (inactive). Also, the nuclei count came out at 60.8% in assay [2] and 99.7% in assay [3]. The fluorescence slope was -0.539 (inactive) in assay [4] and 0.0077 (inactive) in assay [6]. Besides, the NADPH fluorescence slope in assay [5] is -4.3e-05 (inactive).
